Screening data deposited in PubChem BioAssay by Broad Institute.
A selection: hits, their analogues and other compounds. The true share with any hit is near 1.4%.
CDK5 p35 inh: inhibitors of human CDK5/p35 kinase, primary screen, biochemical, single concentration; Cyclin-dependent kinase 5 (Homo sapiens) + Cyclin-dependent kinase 5 activator 1 (Homo …; Recombinant CDK5/p35, ADP-Glo luminescence, 60 min; inhibition, % at 10 µM; 330,000 tested, 0.01% active;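 active means highest replicate inhibition of at least 50% and at least 75% of replicates reaching 50%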;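 further: plate controls were DMSO neutral control for no effect and GW8510 at 10 µM for full effect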
CAL PDZ FP-1: untagged CAL PDZ binding inhibitors, primary screen, biochemical, fluorescence polarization, HTS; Golgi-associated PDZ and coiled-coil motif-containing protein (Homo sapiens), Q9HD26; purified CAL PDZ, TMR-peptide fluorescence polarization, 1 h; inhibition, % at 24.9 µM; 300,000 tested, 0.92% active; AID 602252, 2012;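 active means mean inhibition of at least 30% with at least half of replicates also reaching 30%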;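 further: 0% = DMSO neutral control and 100% = excess unlabeled competitor peptide PRC23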
Glyco luc inh: increase of ERlucT glycosylation luciferase signal, primary screen, N-linked glycosylation inhibitor project, D54 ERlucT cells, luminescence, set 2; D54 ERlucT glycosylation luciferase reporter, 24 h; percent of 100 nM tunicamycin response; reporter increase, % at 12.5 µM; 360,000 tested, 0.23% active;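 active means mean luciferase reporter signal, scaled so untreated is 0 and the glycosylation-blocking control 100, at or above a set limit in every replicate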;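 further: luciferase carries N-glycosylation sites so blocking glycosylation raises the light; 0% = median of neutral control wells and 100% = median of 100 nM tunicamycin wells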
CAL PDZ FP-2: CAL PDZ peptide-binding inhibitors, primary screen, biochemical, fluorescence polarization, Cer-tagged CAL PDZ, HTS; inhibition, % at 20 µM; 330,000 tested, 0.02% active; AID 504414, 2011; Golgi-associated PDZ and coiled-coil motif-containing protein (Homo sapiens), Q9HD26; purified CAL PDZ, TMR-peptide fluorescence polarization, 1 h;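 active means highest replicate inhibition of at least 40%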;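 further: plate controls were DMSO neutral control wells for no effect and unlabeled competitor peptide control wells for full effect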
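Material: tagged CAL PDZ protein CerCALP, purified; buffer or medium: sodium phosphate/NaCl buffer pH 7.4 with TCEP, IgG, Thesit; also added: fluorescent TMR peptide probe; schedule: 1 h incubation at room temperature before polarization reading; technique: fluorescence polarization from S- and P-plane intensities, G-factor corrected; control set: unlabelled peptide and DMSO controls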
Vif inh: HIV Vif self-association inhibitors, primary screen, imaging, HEK293T, single point; inhibition, % at 7.49 µM; 340,000 tested, 0.35% active; HEK293T cells, Vif self-association by quenched fluorescence, 24 h; in the data active means inhibition above about 50%, passing the limit was not always enough
PvdQ inh: P. aeruginosa PvdQ acylase inhibitors, primary screen, biochemical, fluorescence, plate reader and imaging, single point | PvdQ acylase [Pseudomonas aeruginosa LESB58] | AID 488965, 2010 | 340,000 tested, 0.063% active | inhibition, % at 10 µM | purified PvdQ acylase; in the data active means inhibition above about 30%, passing the limit was not always enough;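 further: 0% = vehicle neutral wells and 100% = reference inhibitor wells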
* hit, by the source's call.

What do the screens show for `NC(c1csc(Nc2ccc(C(=O)c3ccccc3)cc2)n1)C1CCCCC1` (stereo unspecified)?
Glyco luc inh: -8; Vif inh: 65*

How did O=C(CC1SC(=O)NC1=O)Oc1ccc(/C=N/NC(=O)c2ccccc2O)cc1 (stereo unspecified) do in these assays?
CDK5 p35 inh: 0; CAL PDZ FP-1: 3; Glyco luc inh: 2; CAL PDZ FP-2: -5; Vif inh: 12; PvdQ inh: 4

What do the screens show for `COCCOCC(O)CN1CCN(c2ccc(C)cc2)CC1` (stereo unspecified)?
CDK5 p35 inh: 1; CAL PDZ FP-1: 1; Glyco luc inh: 2; CAL PDZ FP-2: -1; Vif inh: 15; PvdQ inh: -20

What do the screens show for `CC1=C(C(=O)N(C)C)CC(CC(=O)NCc2ccco2)C(=O)N1Cc1ccccc1` (stereo unspecified)?
Glyco luc inh: 1; Vif inh: -2

How did COc1cc(C(=O)OCCCc2cc3ccccc3c(=O)o2)cc(OC)c1OC do in these assays?
CDK5 p35 inh: 0; CAL PDZ FP-1: -5; Glyco luc inh: 0; CAL PDZ FP-2: 0; Vif inh: -3; PvdQ inh: -10

What do the screens show for `Cc1ccc(C(=O)OCC(=O)NCCN2C(=O)CSC2=O)cc1[N+](=O)[O-]`?
CDK5 p35 inh: -1; CAL PDZ FP-1: 3; Glyco luc inh: 2; CAL PDZ FP-2: -1; Vif inh: 8; PvdQ inh: 1

Results for CCCn1c(SCC(=O)NC2CCCC2)nc2c1c(=O)n(C)c(=O)n2C ?
CDK5 p35 inh: -2; CAL PDZ FP-1: -5; Glyco luc inh: 1; CAL PDZ FP-2: -4; Vif inh: 3; PvdQ inh: 1

How did CCOc1ccc(C(=O)Nc2ccc(S(=O)(=O)N3C[C@@H]4C[C@@H](C3)c3cccc(=O)n3C4)cc2)cc1 do in these assays?
CDK5 p35 inh: 0; CAL PDZ FP-1: -1; Glyco luc inh: -9; CAL PDZ FP-2: 0; Vif inh: -6; PvdQ inh: -5

What do the screens show for `O=C(Cc1csc(Nc2nc(=S)[nH]c3ccccc23)n1)N1CCN(c2cccc(Cl)c2)CC1`?
CDK5 p35 inh: -1; CAL PDZ FP-1: 54*; Glyco luc inh: -6; CAL PDZ FP-2: -1; Vif inh: -1; PvdQ inh: -1

Results for CCCOc1ccc2ccccc2c1/C=N/n1c(C)nnc1-n1nc(C)cc1C ?
CDK5 p35 inh: -1; CAL PDZ FP-1: -1; Glyco luc inh: 27*; CAL PDZ FP-2: -2; Vif inh: 5; PvdQ inh: -13

What do the screens show for `O=C(NCCCN1CCOCC1)c1ccc2c(c1)N(Cc1ccccc1)C(=O)c1ccccc1S2=O` (stereo unspecified)?
CAL PDZ FP-1: 6; Glyco luc inh: -1; CAL PDZ FP-2: -2; Vif inh: 3; PvdQ inh: 6

What do the screens show for `C=CCn1c(-c2cccc3ccccc23)n[nH]c1=S`?
CDK5 p35 inh: 3; CAL PDZ FP-1: 50*; Glyco luc inh: 1; CAL PDZ FP-2: -1; Vif inh: -8; PvdQ inh: -11

What do the screens show for `COc1cc(CC(=O)NC2CCCc3ccccc32)cc(OC)c1OC` (stereo unspecified)?
CDK5 p35 inh: -2; CAL PDZ FP-1: 43*; Glyco luc inh: 0; CAL PDZ FP-2: -1; Vif inh: -10; PvdQ inh: -14

What do the screens show for `Cc1cc(C(=O)OCC(=O)NCCN2C(=O)CSC2=O)ccc1[N+](=O)[O-]`?
CDK5 p35 inh: 0; CAL PDZ FP-1: 90*; Glyco luc inh: 5; CAL PDZ FP-2: 0; Vif inh: 0; PvdQ inh: -21

What do the screens show for `Cc1cc(C(=O)CSc2nnnn2-c2ccccc2)c(C)n1CCc1ccccc1`?
CDK5 p35 inh: 0; CAL PDZ FP-1: -4; Glyco luc inh: 0; CAL PDZ FP-2: 0; Vif inh: 4; PvdQ inh: 0

How did C=C1C(=O)O[C@H]2[C@H]1[C@H](OC(=O)/C(C)=C\C)C[C@]1(CO1)[C@@H]1[C@H](OC(C)=O)C=C(C)[C@]21O do in these assays?
CDK5 p35 inh: -1; CAL PDZ FP-1: -1; Glyco luc inh: 11; CAL PDZ FP-2: 0; Vif inh: 8; PvdQ inh: -15
